Experiment [1] addresses T1, Toll-like receptor 7 (Homo sapiens) (UniProt Q9NYK1).
T1 sequence (whole entry): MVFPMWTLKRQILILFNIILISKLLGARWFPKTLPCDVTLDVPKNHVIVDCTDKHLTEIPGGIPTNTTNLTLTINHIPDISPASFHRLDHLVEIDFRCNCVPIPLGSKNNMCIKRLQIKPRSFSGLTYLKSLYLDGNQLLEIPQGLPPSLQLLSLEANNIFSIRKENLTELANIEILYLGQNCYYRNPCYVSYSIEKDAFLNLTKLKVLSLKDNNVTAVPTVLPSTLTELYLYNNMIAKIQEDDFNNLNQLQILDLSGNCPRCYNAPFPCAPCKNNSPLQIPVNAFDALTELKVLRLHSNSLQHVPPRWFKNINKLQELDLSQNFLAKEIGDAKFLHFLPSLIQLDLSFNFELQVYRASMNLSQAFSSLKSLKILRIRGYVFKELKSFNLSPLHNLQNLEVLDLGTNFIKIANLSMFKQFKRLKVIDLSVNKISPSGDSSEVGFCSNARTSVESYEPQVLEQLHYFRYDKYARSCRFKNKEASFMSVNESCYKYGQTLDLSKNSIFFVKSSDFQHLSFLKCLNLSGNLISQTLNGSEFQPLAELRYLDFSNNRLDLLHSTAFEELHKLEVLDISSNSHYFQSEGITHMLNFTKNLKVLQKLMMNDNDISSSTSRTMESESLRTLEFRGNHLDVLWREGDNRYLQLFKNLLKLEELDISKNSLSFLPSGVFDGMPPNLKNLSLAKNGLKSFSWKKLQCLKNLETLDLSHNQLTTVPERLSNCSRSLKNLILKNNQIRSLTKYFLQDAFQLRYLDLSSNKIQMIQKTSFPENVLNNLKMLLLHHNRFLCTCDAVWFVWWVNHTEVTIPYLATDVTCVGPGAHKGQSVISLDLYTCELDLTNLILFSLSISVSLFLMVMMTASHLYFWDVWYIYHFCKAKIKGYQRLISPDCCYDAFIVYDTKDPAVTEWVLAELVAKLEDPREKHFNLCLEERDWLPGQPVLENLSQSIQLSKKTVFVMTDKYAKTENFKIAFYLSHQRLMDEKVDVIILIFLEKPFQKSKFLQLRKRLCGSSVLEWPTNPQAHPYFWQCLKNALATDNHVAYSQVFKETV
The experiment is described as follows: Inhibition of human TLR7 expressed in HEK293 cells assessed as decrease in R848-induced NF-kappaB activation-mediated SEAP production at 5 uM after 24 hrs by Quanti-blue-based assay relative to control. It is filed as cell-based.

Experiment [2] concerns the target Toll-like receptor 5 (Homo sapiens) (UniProt O60602). Kind of experiment: Antagonist activity at human TLR5 expressed in HEK293 cells assessed as decrease in flagellin-induced NF-kappaB activation-mediated SEAP production at 10^-9 to 10^-5 M after 24 hrs by Quanti-blue-based assay. It is filed as cell-based. Put shortly:
(§1)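 HEK293 cells stably carrying a human TLR plus an NF-κB-driven SEAP reporter, seeded 5×10^4/well for 24 h at 37 °C, then stimulated: Pam3CSK4 100 µg/mL (TLR1/2), Pam2CSK4 100 µg/mL, poly I:C 5 µg/mL (TLR3), LPS 20 ng/mL (TLR4), flagellin 100 ng/mL (TLR5), R848 1 µg/mL (TLR7, TLR8), CpG-ODN2006 1 µg/mL (TLR9). After 24 h with compound, supernatant mixed with QUANTI-Blue, 1 h 37 °C, OD 620 nm.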

The test system of experiment [3] is HeLa. The experiment is described as follows: Induction of apoptosis in human HeLa cells after 24 hrs by Annexin-V FITC/propidium iodide staining based flow cytometry. It is filed as functional, cell-based. In outline: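 HeLa cells, 3×10^5/well, attached 24 h, then DMSO or 5, 10, 20 µM for 24 h; harvested with EDTA-free 0.25% trypsin, Annexin V-FITC/PI double stained, flow cytometry; early plus late apoptotic fractions counted; three independent experiments.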

Experiment [4] concerns the target Toll-like receptor 8 (Homo sapiens) (UniProt Q9NR97). Kind of experiment: Antagonist activity at human TLR8 expressed in HEK293 cells assessed as decrease in R848-induced NF-kappaB activation-mediated SEAP production at 10^-9 to 10^-5 M after 24 hrs by Quanti-blue-based assay. It is filed as cell-based. Put shortly:
as §1

In experiment [5] the target is Toll-like receptor 9 (Homo sapiens) (UniProt Q9NR96). Kind of experiment: Antagonist activity at human TLR9 expressed in HEK293 cells assessed as decrease in CpG-ODN2006-induced NF-kappaB activation-mediated SEAP production at 10^-9 to 10^-5 M after 24 hrs by Quanti-blue-based assay. It is filed as cell-based. Put shortly: as §1
Experiment [6] deals with Tumor necrosis factor receptor superfamily member 1A (Homo sapiens, UniProt P19438). Kind of experiment: Inhibition of TNFR in TLR null HEK-blue cells assessed as decrease in TNFalpha-stimulated NF-kappaB activation-mediated SEAP production after 24 hrs by Quanti-blue-based assay. It is filed as cell-based.
Experiment [7] has as its system RAW264.7. Kind of experiment: Inhibition of LPS-induced PI3K-mediated AKT phosphorylation in mouse RAW264.7 cells at 1 to 10 uM preincubated for 1 hr followed by LPS stimulation for 15 to 30 mins by Western blot method. It is filed as cell-based. In outline: (§2)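 RAW 264.7 cells, 3×10^6 per dish overnight, pretreated 1 h with 1, 5 or 10 µM, then LPS 100 ng/mL for 15 or 30 min; nuclear/cytoplasmic lysates (20–30 µg) run on 10% SDS-PAGE, immunoblotted for phospho/total proteins, GAPDH loading control, ECL, densitometry; three independent experiments.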

Experiment [8] deals with RAW264.7. Kind of experiment: Inhibition of LPS-induced JNK phosphorylation in mouse RAW264.7 cells at 1 to 10 uM preincubated for 1 hr followed by LPS stimulation for 15 to 30 mins by Western blot method. It is filed as cell-based. In outline:
as §2

Experiment [9] addresses Tyrosine-protein kinase SYK (Mus musculus) (UniProt P48025). Kind of experiment: Inhibition of LPS-induced SYK phosphorylation in mouse RAW264.7 cells preincubated for 1 hr followed by LPS stimulation for 30 mins by Western blot method. It is filed as cell-based. Put shortly:
as §2

Experiment [10] concerns the target Tyrosine-protein kinase SYK (Homo sapiens) (UniProt P43405). Kind of experiment: Inhibition of wild-type human partial length SYK (D354 to N635 residues) expressed in bacterial expression system assessed as residual activity at 10 uM by Kinomescan method.
In experiment [11] the target is Mitogen-activated protein kinase 15 (Homo sapiens) (UniProt Q8TD08). The experiment is described as follows: Inhibition of wild-type human partial length ERK8 (M1 to P437 residues) expressed in bacterial expression system assessed as residual activity at 20 uM by Kinomescan method relative to control.
In experiment [12] the test system is HeLa. The experiment is described as follows: Cell cycle arrest in human HeLa cells assessed as accumulation at G2/M phase at 5 uM after 24 hrs by propidium iodide staining based flow cytometry (reference value: 15.7%). It is filed as functional. Put shortly: (§3)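 HeLa cells, 3×10^5/well, attached overnight, switched to serum-free medium for synchronisation, then DMSO or 5, 10, 20 µM for 24 h; cells fixed, PI-stained, G0/G1, S and G2/M fractions by flow cytometry; n = 3, mean ± SD.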

Experiment [13] deals with HeLa. The experiment is described as follows: Cell cycle arrest in human HeLa cells assessed as accumulation at G2/M phase at 20 uM after 24 hrs by propidium iodide staining based flow cytometry (reference value: 15.7%). It is filed as functional. Put shortly: as §3

Structures are written as SMILES. The source made the active and inactive calls. No cut-off for these calls is given here.

Sequence of Tyrosine-protein kinase SYK (Mus musculus) (P48025 whole entry, looked up): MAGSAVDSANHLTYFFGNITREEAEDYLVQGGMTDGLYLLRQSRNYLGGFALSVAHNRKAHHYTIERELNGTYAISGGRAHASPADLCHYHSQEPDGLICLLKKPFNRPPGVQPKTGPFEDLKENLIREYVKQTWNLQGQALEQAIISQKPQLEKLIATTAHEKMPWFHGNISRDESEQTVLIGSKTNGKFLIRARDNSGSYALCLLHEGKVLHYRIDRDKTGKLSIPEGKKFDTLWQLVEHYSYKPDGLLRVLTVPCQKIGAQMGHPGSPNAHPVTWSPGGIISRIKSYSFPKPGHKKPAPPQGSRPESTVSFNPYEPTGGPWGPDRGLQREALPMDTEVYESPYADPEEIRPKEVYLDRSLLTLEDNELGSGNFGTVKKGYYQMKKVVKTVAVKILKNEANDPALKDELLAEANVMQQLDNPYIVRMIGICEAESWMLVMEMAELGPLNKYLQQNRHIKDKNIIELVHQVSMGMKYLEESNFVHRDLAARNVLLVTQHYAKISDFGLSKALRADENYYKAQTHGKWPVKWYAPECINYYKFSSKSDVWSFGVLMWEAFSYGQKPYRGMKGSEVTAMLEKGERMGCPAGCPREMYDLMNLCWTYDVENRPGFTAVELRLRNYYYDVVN
Sequence of Mitogen-activated protein kinase 15 (Homo sapiens) (Q8TD08 whole entry, the tested form may be a part): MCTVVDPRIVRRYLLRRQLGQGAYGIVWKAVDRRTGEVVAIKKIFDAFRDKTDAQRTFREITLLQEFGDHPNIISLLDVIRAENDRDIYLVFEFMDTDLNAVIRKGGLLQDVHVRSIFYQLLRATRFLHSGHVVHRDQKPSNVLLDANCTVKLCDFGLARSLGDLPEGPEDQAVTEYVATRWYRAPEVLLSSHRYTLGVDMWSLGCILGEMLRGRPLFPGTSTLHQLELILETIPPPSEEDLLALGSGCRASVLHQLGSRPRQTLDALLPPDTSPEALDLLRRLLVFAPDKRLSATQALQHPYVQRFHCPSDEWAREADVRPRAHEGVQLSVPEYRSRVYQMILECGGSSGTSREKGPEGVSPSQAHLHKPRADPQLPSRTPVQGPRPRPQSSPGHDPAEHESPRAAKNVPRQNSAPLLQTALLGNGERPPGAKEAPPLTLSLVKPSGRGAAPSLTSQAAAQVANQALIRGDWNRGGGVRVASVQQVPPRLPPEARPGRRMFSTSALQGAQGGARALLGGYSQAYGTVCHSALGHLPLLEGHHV
Sequence of Tumor necrosis factor receptor superfamily member 1A (P19438 whole entry): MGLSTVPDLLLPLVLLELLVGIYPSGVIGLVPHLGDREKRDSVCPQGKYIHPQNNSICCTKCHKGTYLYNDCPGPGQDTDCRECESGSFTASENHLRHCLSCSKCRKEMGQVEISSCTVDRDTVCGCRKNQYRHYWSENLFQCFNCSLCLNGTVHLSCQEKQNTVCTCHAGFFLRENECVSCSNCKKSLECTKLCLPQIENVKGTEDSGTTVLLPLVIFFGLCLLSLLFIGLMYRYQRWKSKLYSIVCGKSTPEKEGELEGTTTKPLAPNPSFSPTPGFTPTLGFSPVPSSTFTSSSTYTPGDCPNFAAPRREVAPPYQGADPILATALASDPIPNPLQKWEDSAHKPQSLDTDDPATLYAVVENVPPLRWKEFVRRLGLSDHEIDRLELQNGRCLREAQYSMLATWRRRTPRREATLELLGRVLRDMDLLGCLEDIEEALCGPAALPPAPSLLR
Sequence of Toll-like receptor 5 (Homo sapiens) (O60602 whole entry): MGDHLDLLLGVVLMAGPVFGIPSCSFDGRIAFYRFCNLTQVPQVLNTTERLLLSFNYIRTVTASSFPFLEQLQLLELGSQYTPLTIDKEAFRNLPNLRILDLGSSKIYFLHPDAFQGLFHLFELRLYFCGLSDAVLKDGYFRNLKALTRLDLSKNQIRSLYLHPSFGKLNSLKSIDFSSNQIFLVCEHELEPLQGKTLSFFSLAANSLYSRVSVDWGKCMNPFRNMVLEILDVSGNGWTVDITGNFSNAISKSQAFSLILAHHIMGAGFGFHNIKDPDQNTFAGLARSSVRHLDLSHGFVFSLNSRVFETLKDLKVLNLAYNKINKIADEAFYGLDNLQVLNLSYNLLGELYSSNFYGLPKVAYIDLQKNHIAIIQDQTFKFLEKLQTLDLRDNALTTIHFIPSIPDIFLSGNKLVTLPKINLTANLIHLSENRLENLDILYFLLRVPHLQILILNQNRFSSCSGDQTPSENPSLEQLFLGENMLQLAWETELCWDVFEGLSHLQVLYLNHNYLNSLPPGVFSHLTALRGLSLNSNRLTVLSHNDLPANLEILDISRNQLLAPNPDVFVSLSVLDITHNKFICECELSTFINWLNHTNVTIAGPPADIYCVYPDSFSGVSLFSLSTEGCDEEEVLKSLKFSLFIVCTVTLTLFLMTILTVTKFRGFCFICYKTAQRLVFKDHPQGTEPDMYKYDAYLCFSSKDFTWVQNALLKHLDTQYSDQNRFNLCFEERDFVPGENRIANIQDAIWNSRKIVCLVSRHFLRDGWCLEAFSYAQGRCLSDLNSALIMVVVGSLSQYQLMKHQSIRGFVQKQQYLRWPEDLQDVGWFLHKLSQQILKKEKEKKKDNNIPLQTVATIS
Sequence of Toll-like receptor 8 (Homo sapiens) (Q9NR97 whole entry): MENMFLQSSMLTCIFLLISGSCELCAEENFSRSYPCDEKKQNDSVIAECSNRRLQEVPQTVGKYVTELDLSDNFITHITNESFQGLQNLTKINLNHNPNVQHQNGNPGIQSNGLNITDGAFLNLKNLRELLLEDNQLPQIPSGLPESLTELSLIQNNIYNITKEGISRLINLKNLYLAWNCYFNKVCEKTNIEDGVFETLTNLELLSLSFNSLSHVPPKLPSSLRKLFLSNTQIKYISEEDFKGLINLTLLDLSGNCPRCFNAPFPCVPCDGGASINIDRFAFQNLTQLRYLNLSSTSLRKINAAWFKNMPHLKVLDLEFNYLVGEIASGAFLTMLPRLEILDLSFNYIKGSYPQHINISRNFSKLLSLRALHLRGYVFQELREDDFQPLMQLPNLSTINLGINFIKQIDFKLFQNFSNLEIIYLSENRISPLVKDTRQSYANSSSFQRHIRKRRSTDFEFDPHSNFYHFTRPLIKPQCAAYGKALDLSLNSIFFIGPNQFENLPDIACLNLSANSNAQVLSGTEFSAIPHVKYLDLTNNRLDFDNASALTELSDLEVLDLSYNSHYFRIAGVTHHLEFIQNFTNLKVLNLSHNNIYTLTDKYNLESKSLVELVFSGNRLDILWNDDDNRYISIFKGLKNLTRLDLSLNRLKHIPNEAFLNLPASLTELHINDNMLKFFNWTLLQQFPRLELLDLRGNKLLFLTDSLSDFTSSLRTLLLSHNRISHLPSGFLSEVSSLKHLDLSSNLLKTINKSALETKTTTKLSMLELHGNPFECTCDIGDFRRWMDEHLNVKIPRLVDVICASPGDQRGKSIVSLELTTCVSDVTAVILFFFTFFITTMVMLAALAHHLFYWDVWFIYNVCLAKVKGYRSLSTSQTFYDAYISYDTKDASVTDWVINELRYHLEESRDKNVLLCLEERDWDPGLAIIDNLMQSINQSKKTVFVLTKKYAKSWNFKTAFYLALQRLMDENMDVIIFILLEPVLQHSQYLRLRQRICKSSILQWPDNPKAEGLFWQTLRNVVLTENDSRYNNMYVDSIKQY
Sequence of Toll-like receptor 9 (Homo sapiens) (Q9NR96 whole entry): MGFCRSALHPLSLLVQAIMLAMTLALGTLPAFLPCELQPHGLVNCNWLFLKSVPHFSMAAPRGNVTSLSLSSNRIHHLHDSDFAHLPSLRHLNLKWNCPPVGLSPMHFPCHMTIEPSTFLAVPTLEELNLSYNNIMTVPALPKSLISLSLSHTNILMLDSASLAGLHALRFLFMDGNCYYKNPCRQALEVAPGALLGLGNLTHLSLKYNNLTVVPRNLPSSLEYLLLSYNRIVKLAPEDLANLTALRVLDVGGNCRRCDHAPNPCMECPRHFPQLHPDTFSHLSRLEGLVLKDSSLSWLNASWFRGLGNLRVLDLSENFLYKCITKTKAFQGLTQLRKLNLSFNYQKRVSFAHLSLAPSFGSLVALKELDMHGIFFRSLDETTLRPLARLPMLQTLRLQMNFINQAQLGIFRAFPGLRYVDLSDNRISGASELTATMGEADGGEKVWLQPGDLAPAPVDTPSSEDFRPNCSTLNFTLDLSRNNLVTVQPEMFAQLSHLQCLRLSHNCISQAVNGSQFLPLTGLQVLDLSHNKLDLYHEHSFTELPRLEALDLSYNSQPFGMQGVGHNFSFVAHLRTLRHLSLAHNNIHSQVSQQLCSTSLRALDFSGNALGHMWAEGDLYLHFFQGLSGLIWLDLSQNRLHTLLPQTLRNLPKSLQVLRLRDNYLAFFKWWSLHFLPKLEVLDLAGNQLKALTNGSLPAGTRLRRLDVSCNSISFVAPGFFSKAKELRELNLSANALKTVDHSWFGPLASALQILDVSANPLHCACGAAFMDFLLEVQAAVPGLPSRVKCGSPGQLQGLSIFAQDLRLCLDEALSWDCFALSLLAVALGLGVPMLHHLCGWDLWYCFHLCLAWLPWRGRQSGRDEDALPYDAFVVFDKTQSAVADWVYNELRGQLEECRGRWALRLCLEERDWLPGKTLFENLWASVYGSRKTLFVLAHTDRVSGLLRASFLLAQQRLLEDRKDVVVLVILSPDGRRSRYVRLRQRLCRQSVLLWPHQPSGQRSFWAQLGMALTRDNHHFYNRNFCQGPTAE

In the case of `O=C(NNC(=O)c1csc(-c2ccc(Cl)cc2Cl)n1)c1ccccn1`, the inhibition was 99.6% in experiment [1] and “Dose-dependent effect” in experiment [9]. The inhibition entry (in experiment [2]; in experiment [4]; in experiment [5]; in the experiment with RAW264.7 [7]) was “Active” in each case. For the same molecule, the Activity result in the experiment with HeLa [3] was “Dose-dependent effect”; in experiment [11], 44%; with HeLa [12], 13.8%; with HeLa [13], 3.9%. In addition, in [6], the IC50 is 770 nM. For the same molecule, the inhibition result (in the experiment on RAW264.7 [8]; in [10]) was “inactive” throughout.

Source of the values: ChEMBL document CHEMBL4190396, “Discovery of Novel Small-Molecule Inhibitors of NF-κB Signaling with Antiinflammatory and Anticancer Properties” (J Med Chem, 2018).
